# Assay results as given in ChEMBL document CHEMBL4371064, “Erythrofordins D and E, two new cassaine-type diterpenes from Erythrophleum suaveolens” (2019).
# Key:
# Format in all cases: functional
# PC-3 = experiment: Growth inhibition of human PC3 cells incubated for 48 hrs by sulforhodamine B assay; conditions: PC-3, 48 h
# How it was run: (§1)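 Run in the NCI-60 human tumour cell line panel with dose-response testing. GI50 was determined for each cell line from its dose-response data.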
# ACHN = experiment: Growth inhibition of human ACHN cells incubated for 48 hrs by sulforhodamine B assay; how it was run: as §1
# TK-10 = experiment: Growth inhibition of human TK10 cells incubated for 48 hrs by sulforhodamine B assay; conditions: TK-10, 48 h
# How it was run: (§2)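 Tested in the NCI 60-human-tumour-cell-line screen using the five-dose format. GI₅₀ was derived from each cell line's dose-response. TGI and LC₅₀ were derived from the same dose-response data.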
# A549 = experiment: Growth inhibition of human A549/ATCC cells incubated for 48 hrs by sulforhodamine B assay; conditions: A549, 48 h; how it was run: as §1
# CAKI-1 = experiment: Growth inhibition of human Caki1 cells incubated for 48 hrs by sulforhodamine B assay; conditions: CAKI-1, 48 h; how it was run: as §1
# UO-31 = experiment: Growth inhibition of human UO31 cells incubated for 48 hrs by sulforhodamine B assay; conditions: UO-31, 48 h; how it was run: as §2
# MDA-MB-468 = experiment: Growth inhibition of human MDA-MB-468 cells incubated for 48 hrs by sulforhodamine B assay; conditions: MDA-MB-468, 48 h; how it was run: as §1
# HOP-62 = experiment: Growth inhibition of human HOP62 cells incubated for 48 hrs by sulforhodamine B assay; conditions: HOP-62, 48 h; how it was run: as §1
# OVCAR-5 = experiment: Growth inhibition of human OVCAR5 cells incubated for 48 hrs by sulforhodamine B assay; conditions: OVCAR-5, 48 h; how it was run: as §1
# CCRF-CEM = experiment: Growth inhibition of human CCRF-CEM cells incubated for 48 hrs by sulforhodamine B assay; how it was run: as §1
# K562 = experiment: Growth inhibition of human K562 cells incubated for 48 hrs by sulforhodamine B assay; conditions: K562, 48 h; how it was run: as §1
# RPMI-8226 = experiment: Growth inhibition of human RPMI8226 cells incubated for 48 hrs by sulforhodamine B assay; conditions: RPMI-8226, 48 h; how it was run: as §1
# SK-MEL-2 = experiment: Growth inhibition of human SK-MEL-2 cells incubated for 48 hrs by sulforhodamine B assay; conditions: SK-MEL-2, 48 h; how it was run: as §1
# NCI-H522 = experiment: Growth inhibition of human NCI-H522 cells incubated for 48 hrs by sulforhodamine B assay; conditions: NCI-H522, 48 h; how it was run: as §1
# NCI-H23 = experiment: Growth inhibition of human NCI-H23 cells incubated for 48 hrs by sulforhodamine B assay; conditions: NCI-H23, 48 h; how it was run: as §1
# SN12C = experiment: Growth inhibition of human SN12C cells incubated for 48 hrs by sulforhodamine B assay; how it was run: as §1
# MOLT-4 = experiment: Growth inhibition of human MOLT4 cells incubated for 48 hrs by sulforhodamine B assay; conditions: MOLT-4, 48 h; how it was run: as §1
# SF-268 = experiment: Growth inhibition of human SF268 cells incubated for 48 hrs by sulforhodamine B assay; conditions: SF-268, 48 h; how it was run: as §1
# M14 = experiment: Growth inhibition of human M14 cells incubated for 48 hrs by sulforhodamine B assay; conditions: M14, 48 h; how it was run: as §1
# Malme-3M = experiment: Growth inhibition of human MALME-3M cells incubated for 48 hrs by sulforhodamine B assay; how it was run: as §1
# NCI/ADR-RES = experiment: Growth inhibition of human NCI/ADR-RES cells incubated for 48 hrs by sulforhodamine B assay; how it was run: as §1
# BT-549 = experiment: Growth inhibition of human BT549 cells incubated for 48 hrs by sulforhodamine B assay; conditions: BT-549, 48 h; how it was run: as §1
# Hs-578T = experiment: Growth inhibition of human Hs578T cells incubated for 48 hrs by sulforhodamine B assay; how it was run: as §1
# NCI-H460 = experiment: Growth inhibition of human NCI-H460 cells incubated for 48 hrs by sulforhodamine B assay; conditions: NCI-H460, 48 h; how it was run: as §1
# SW-620 = experiment: Growth inhibition of human SW620 cells incubated for 48 hrs by sulforhodamine B assay; conditions: SW-620, 48 h; how it was run: as §2
# U-251 = experiment: Growth inhibition of human U251 cells incubated for 48 hrs by sulforhodamine B assay; conditions: U-251, 48 h; how it was run: as §2
# HL-60(TB) = experiment: Growth inhibition of human HL-60(TB) cells incubated for 48 hrs by sulforhodamine B assay; conditions: HL-60, 48 h
# How it was run: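 Run within the NCI-60 human tumour cell line panel as a dose-response screen. For each cell line the readouts are GI50, TGI and LC50. Per-line log values also feed a mean-graph analysis, in which the arithmetic mean of the log values across all lines is subtracted from each line's log value.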
# IGROV-1 = experiment: Growth inhibition of human IGROV1 cells incubated for 48 hrs by sulforhodamine B assay; conditions: IGROV-1, 48 h; how it was run: as §1
# SF-539 = experiment: Growth inhibition of human SF539 cells incubated for 48 hrs by sulforhodamine B assay; conditions: SF-539, 48 h; how it was run: as §1
# SK-OV-3 = experiment: Growth inhibition of human SKOV3 cells incubated for 48 hrs by sulforhodamine B assay; conditions: SK-OV-3, 48 h; how it was run: as §1
# [1] = read-out: pLC50 (the source's name) (converted)
smiles,measurement,setting,value
COC(=O)/C=C1\CC[C@H]2[C@@H](CC(=O)[C@H]3C(C)(C)[C@@H](O)CC[C@]23C)[C@H]1C,GI50,PC-3,3.16 µM
same,CC50,PC-3; [1],> 34.7 µM
same,TGI,PC-3; read-out: pTGI (converted),15.8 µM
same,GI50,ACHN,0.794 µM
same,LC50,ACHN,10 µM
same,TGI,ACHN; read-out: pTGI (converted),2.19 µM
same,GI50,TK-10,1.48 µM
same,LC50 (lethal concentration killing 50% of cells),TK-10,> 34.7 µM
same,TGI,TK-10; read-out: pTGI (converted),7.94 µM
same,GI50,A549,0.603 µM
same,LC50,A549,2.09 µM
same,TGI,A549; read-out: pTGI (converted),1.12 µM
same,GI50,CAKI-1,1.38 µM
same,LC50,CAKI-1,> 34.7 µM
same,TGI,CAKI-1; read-out: pTGI (converted),6.76 µM
same,GI50,UO-31,1.05 µM
same,LC50,UO-31,16.2 µM
same,TGI,UO-31; read-out: pTGI (converted),5.01 µM
same,GI50,MDA-MB-468,10 µM
same,CC50,MDA-MB-468; [1],> 34.7 µM
same,TGI,MDA-MB-468; read-out: pTGI (converted),> 34.7 µM
same,GI50,HOP-62,1.1 µM
same,CC50,HOP-62; [1],15.1 µM
same,TGI,HOP-62; read-out: pTGI (converted),4.47 µM
same,GI50,OVCAR-5,5.89 µM
same,LC50,OVCAR-5,> 34.7 µM
same,TGI,OVCAR-5; read-out: pTGI (converted),17.4 µM
same,GI50,CCRF-CEM,1.15 µM
same,LC50,CCRF-CEM,> 34.7 µM
same,TGI,CCRF-CEM; read-out: pTGI (converted),7.59 µM
same,GI50,K562,5.13 µM
same,LC50,K562,> 34.7 µM
same,TGI,K562; read-out: pTGI (converted),28.8 µM
same,GI50,RPMI-8226,8.91 µM
same,LC50,RPMI-8226,> 34.7 µM
same,TGI,RPMI-8226; read-out: pTGI (converted),> 34.7 µM
same,GI50,SK-MEL-2,7.41 µM
same,LC50 (concentration killing 50% of cells),SK-MEL-2,> 34.7 µM
same,TGI,SK-MEL-2; read-out: pTGI (converted),28.8 µM
same,GI50,NCI-H522,0.741 µM
same,LC50,NCI-H522,27.5 µM
same,TGI,NCI-H522; read-out: pTGI (converted),2.29 µM
same,GI50,NCI-H23,1.23 µM
same,LC50,NCI-H23,> 34.7 µM
same,TGI,NCI-H23; read-out: pTGI (converted),7.76 µM
same,GI50,SN12C,1.1 µM
same,LC50,SN12C,> 34.7 µM
same,TGI,SN12C; read-out: pTGI (converted),5.89 µM
same,GI50,MOLT-4,0.813 µM
same,LC50,MOLT-4,> 34.7 µM
same,TGI,MOLT-4; read-out: pTGI (converted),2.14 µM
same,GI50,SF-268,1.17 µM
same,LC50,SF-268,14.5 µM
same,TGI,SF-268; read-out: pTGI (converted),4.47 µM
same,GI50,M14,10 µM
same,LC50,M14,> 34.7 µM
same,TGI,M14; read-out: pTGI (converted),> 34.7 µM
same,GI50,Malme-3M,1.48 µM
same,LC50,Malme-3M,24.5 µM
same,TGI,Malme-3M; read-out: pTGI (converted),7.08 µM
same,GI50,NCI/ADR-RES,1.2 µM
same,CC50,NCI/ADR-RES; [1],> 34.7 µM
same,TGI,NCI/ADR-RES; read-out: pTGI (converted),6.61 µM
same,GI50,BT-549,1.26 µM
same,LC50,BT-549,> 34.7 µM
same,TGI,BT-549; read-out: pTGI (converted),5.5 µM
same,GI50,Hs-578T,0.955 µM
same,LC50,Hs-578T,> 34.7 µM
same,TGI,Hs-578T; read-out: pTGI (converted),3.39 µM
same,GI50,NCI-H460,0.776 µM
same,LC50,NCI-H460,5.13 µM
same,TGI,NCI-H460; read-out: pTGI (converted),1.74 µM
same,GI50,SW-620,1.74 µM
same,LC50,SW-620,> 34.7 µM
same,TGI,SW-620; read-out: pTGI (converted),10 µM
same,GI50,U-251,1.7 µM
same,LC50,U-251,19.5 µM
same,TGI,U-251; read-out: pTGI (converted),6.76 µM
same,GI50,HL-60(TB),5.37 µM
same,LC50,HL-60(TB),> 34.7 µM
same,TGI,HL-60(TB); read-out: pTGI (converted),21.4 µM
same,GI50,IGROV-1,3.8 µM
same,LC50,IGROV-1,> 34.7 µM
same,TGI,IGROV-1; read-out: pTGI (converted),22.4 µM
same,GI50,SF-539,1.35 µM
same,LC50,SF-539,16.2 µM
same,TGI,SF-539; read-out: pTGI (converted),5.5 µM
same,GI50,SK-OV-3,8.51 µM
same,LC50,SK-OV-3,> 34.7 µM
same,TGI,SK-OV-3; read-out: pTGI (converted),22.9 µM
